The values below come from article PMC10692362 (Acta Pharmaceutica Sinica. B, 2023).

One series has as its system LCC-2 cells. Kind of series: Cell viability assay on tamoxifen-resistant LCC-2 cells. The format is cell-based. The following applies: Homo sapiens, LCC2, read-out: LCC-2 IC50.
The next series is described as follows: PK studies in mice. The format is in vivo, BALB/c female mice. A digest of the protocol: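 Female BALB/c mice (n = 3/group) were dosed iv at 2 mg/kg in DMSO/PEG400/β-cyclodextrin/saline (5:40:10:45), ip at 4 mg/kg in DMSO/PEG400/saline (5:40:55), or po at 20 mg/kg in corn oil/DMSO (95:5). Blood was sampled at […]. Plasma was deproteinised with MeCN and analysed by LC/MS/MS, with three plasma samples per time point.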

A further series has as its system T-47D^D538G cells. Kind of series: Cell viability assay. The format is cell-based, human. As to conditions: Homo sapiens, 72 h, read-out: T-47D^D538G IC50.
The mark [1] stands for this setting: female, BALB/c, mouse, plasma, ip, 4 mg/kg.
Where [2] appears, read: female, BALB/c, mouse, plasma, iv, 2 mg/kg.
[3] abbreviates: female, BALB/c, mouse, plasma, po, 20 mg/kg.

The structures appear in SMILES notation.

As to `CC(C)=CC(=O)Nc1ccc(C2=C(c3ccc(O)cc3)C3OC2CC3S(=O)(=O)N(CC(F)(F)F)c2ccc(O)cc2)cc1` (centres unmarked) [Compound 29c, N-(4-(3-(4-Hydroxyphenyl)-5-(N-(4-hydroxyphenyl)-N-(2,2,2-trifluoroethyl)sulfamoyl)-7-oxabicyclo[2.2.1]hept-2-en-2-yl)phenyl)-3-methylbut-2-enamide], the IC50 (usually the midpoint of a concentration-inhibition curve) in the series on LCC-2 cells was determined as 2100 ± 370 nM. Further, in “PK studies in mice” (setting [1]), the AUC (as a rule, the area under the concentration-time curve, a measure of exposure) amounted to 960 ng·h/mL; the highest level (Cmax) was 352 ng/mL; the Tmax – broadly, the time from dosing to the highest level – is 0.167 h; the half-life (as a rule, the time in which the quantity being followed falls by half) was 6.38 h. Further, in the series “PK studies in mice” (setting [2]), the AUC worked out at 1210 ng·h/mL; the Cmax (commonly the maximum level reached in the sampled fluid or tissue) was determined as 1420 ng/mL; the Tmax came to 0.083 h; the Vd (usually a proportionality between amount in the body and measured concentration, not a real space) was found to be 4.5 L/kg. Besides, in the series “PK studies in mice” (setting [2]), the clearance (in general, a measure of how efficiently the substance is removed, as volume per time) was found to be 27.7 mL/min/kg and the half-life was 2.77 h. For the same compound, in the series “PK studies in mice” (setting [3]), the AUC is 360 ng·h/mL, the Cmax is 153 ng/mL, the Tmax stood at 0.5 h and the half-life was 5.81 h. In addition, the Oral bioavailability result in the series “PK studies in mice” (mice) was “insufficient oral bioavailability”. For the same compound, the IC50 in the series with T-47D^D538G cells worked out at 1910 ± 180 nM.
